Measured values as given in article PMC8502542 (International Journal of Nanomedicine, 2021).

Key:
MIA PaCa-2 cell line = assay: MTT cytotoxicity and combination index; type: cell-based, human; details: MIA PaCa-2, MTT, 72 hours
Summary of the method: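 MIA PaCa-2 (ATCC) seeded at 3×10^3 cells/well and grown 24 h at 37°C, 5% CO2. Exposed 72 h to test compound (DMSO solution, solvent-based, or albumin nanoparticle form) at 0.01, 0.1, 1, 5, 10, 50, 100 and 1000 ng/mL. MTT (0.5 mg/mL) added for 2 h, formazan dissolved in DMSO, A550 read. Survival expressed as % of control wells.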

[1] = plasma, after administration; cited from earlier work

Row | Structure (SMILES) | IC50, weight ratio CFZ:PTX 0: 1 (MIA PaCa-2 cell line; PTX form alone) | initial half-life (T1/2,initial) [1] | IC50, weight ratio CFZ:PTX 1: 0 (MIA PaCa-2 cell line; CFZ form alone)
1 | CC(=O)O[C@H]1C(=O)[C@@]2(C)[C@H]([C@H](OC(=O)c3ccccc3)[C@]3(O)C[C@H](OC(=O)[C@H](O)[C@@H](NC(=O)c4ccccc4)c4ccccc4)C(C)=C1C3(C)C)[C@]1(OC(C)=O)CO[C@@H]1C[C@@H]2O [PTXfree, paclitaxel] | 0.44 ng/mL |  | 
2 | CC(C)C[C@H](NC(=O)[C@H](CCc1ccccc1)NC(=O)CN1CCOCC1)C(=O)N[C@@H](Cc1ccccc1)C(=O)N[C@@H](CC(C)C)C(=O)[C@@]1(C)CO1 [CFZfree, carfilzomib] |  | < 20 min | 8.90 ng/mL
